Screens deposited in PubChem BioAssay by Sanford-Burnham Center for Chemical Genomics.
Jurkat NFkB inh – lowers PMA/ionomycin-induced NF-kB signal in Jurkat cells; PMA/ionomycin-induced NF-kB luciferase reporter, luminescence; inhibition, % at 4 µM; actives 0.53% (n = 330,000); in the data active means inhibition above about 50%
Hep lipid drop – hepatic lipid droplet formation modulation; actives 0.4% (n = 240,000); inhibition, % at 6.5 µM; AML12 mouse hepatocytes, oleate lipid droplets, BODIPY imaging;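 active means lipid droplet intensity inhibited by at least 50%, with more than 500 cells counted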
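Assay system: AML12 hepatocytes (mouse); Probe or stimulus: oleic acid at 100 µM to induce lipid droplet formation; Dosing: compound at 6.5 µM only; Schedule: compound with oleate, overnight; Detection: fluorescence imaging, 20x objective, two fields per well; Measure: % inhibition of lipid droplet signal.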
H9c2 TAG inh – reduces triacylglycerol accumulation in H9c2 cells; Nile Red lipid (TAG) fluorescence; cells loaded with 200 µM oleic acid; inhibition, % at 12.5 µM; actives 0.66% (n = 230,000); AID 651582;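 active means pattern-corrected inhibition of lipid staining of at least 50% with the nuclear-stain viability signal not falling by more than 50%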;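 further: 0% = DMSO wells and 100% = triacsin C control wells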
697 NFkB inh – lowers PMA/ionomycin-induced NF-kB signal in 697 B cells. inhibition, % at 4 µM. AID 435022. actives 0.33% (n = 330,000). 697 B-cell NF-kB luciferase reporter, 16 h; in the data active means inhibition above about 35%
Gli-Sufu antag – Gli-Sufu pathway antagonism. Sufu-KO-LIGHT fibroblasts, Gli luciferase reporter luminescence. AID 588413. inhibition, % at 5 µM. actives 0.74% (n = 340,000);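 active means inhibition above about 55%, limit read from the data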;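 further: 0% = DMSO-treated cells and 100% = wells with medium but no cells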
hiPSC survival – increases survival of single human iPS cells; hiPSC single-cell survival, ATPlite luminescence; 100% = ROCK inhibitor wells, 0% = DMSO; survival enhancement, % at 20 µM; actives 0.044% (n = 360,000); in the data active means survival enhancement above about 18%;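 further: cells exposed to compounds for 16 hours before the ATP read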
Gli-Sufu confirm – Gli-SUFU antagonism confirmation, single concentration; shares compounds with Gli-Sufu antag; Sufu-KO-LIGHT cells, Gli luciferase reporter, luminescence; inhibition, % at 5 µM; actives 40% (n = 2,500); AID 602428;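 active means mean inhibition at 5 µM reaching about 45%, limit read from the data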;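 further: plate controls were DMSO-treated cells for no effect and wells lacking cells for full effect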
SufuKO cytotox – cytotoxic in Gli-SUFU antagonist counter-screen; cytotoxicity, % at 5 µM; shares compounds with Gli-Sufu antag; Sufu-KO-LIGHT cells cytotoxicity, ATP luminescence; AID 651994; actives 32% (n = 2,500);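 active means mean cytotoxicity at 5 µM above about 25%, limit read from the data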;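 further: cells exposed to compound overnight for roughly 16 to 18 hours; plate controls were DMSO wells with cells for no effect and medium without cells for full effect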
Wnt3a cs – counter-screen for Gli-SUFU antagonists: Wnt3a reporter inhibition; shares compounds with Gli-Sufu antag; Wnt-LIGHT cells, Wnt3a-driven luciferase reporter, luminescence; inhibition, % at 6.25 µM; actives 20% (n = 2,500);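 active means mean inhibition above about 25%, limit read from the data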
Starred values were filed as active, the others as inactive; · = not tested or not shown. An excerpt weighted towards active compounds, which were near 1.8% of everything screened.

SMILES | Jurkat NFkB inh | Hep lipid drop | H9c2 TAG inh | 697 NFkB inh | Gli-Sufu antag | hiPSC survival | Gli-Sufu confirm | SufuKO cytotox | Wnt3a cs
Cc1ccc(C[n+]2cccc(-c3ccccc3)c2)c(C)c1 | 18.6 | -20.2 | · | 28.2 | 83.7* | -2.0 | 83.9* | 21.4 | 56.4*
CC1Cc2ccccc2N1CC(=O)Nc1cc(S(=O)(=O)N2CCOCC2)ccc1Cl (stereo not drawn) | · | · | -11.3 | · | · | 1.8 | · | · | ·
Cc1ccc(C)c(S(=O)(=O)N2CCN(C(=O)C3CCN(c4ncnc5sc(C)c(C)c45)CC3)CC2)c1 | 19.7 | · | 2.1 | -56.8 | 73.0* | 0.5 | 34.3 | 24.7 | -10.8
COC(=O)c1ccc(Cn2cc(Cl)cn2)o1 | 13.8 | -7.1 | -2.3 | 10.8 | 7.8 | 0.2 | · | · | ·
Cn1c(=O)c2c(nc(SCC(=O)NCc3ccc4c(c3)OCO4)n2Cc2ccc(Cl)cc2)n(C)c1=O | -18.5 | -19.7 | 21.9 | -2.9 | 61.6* | 2.4 | 26.9 | -7.1 | -25.2
CCS(=O)(=O)N1CCN(C(=O)c2cccc3ccccc23)CC1 | 6.8 | 12.1 | -1.2 | 11.3 | 3.2 | -0.3 | · | · | ·
O=C(NCC1CC1)Nc1cccc(C(F)(F)F)c1 | · | 3.9 | · | · | 3.7 | 0.5 | · | · | ·
CC#CC[N+](C)(C)CCCCCCCCCCCC | 35.9 | -96.9 | · | 32.1 | 87.7* | -2.1 | 88.6* | 31.2* | 16.8
O=C(NCc1ccccc1)c1cnc(Cc2c[nH]c3ccccc23)c(I)c1 | · | · | 48.0 | · | · | -2.9 | · | · | ·
O=S(=O)(NCc1ccccc1)[C@@H]1CC2C=CC1C2 (stereo partly drawn) | 6.1 | · | 4.6 | 3.1 | -0.9 | -0.6 | · | · | ·
O=C(Nc1nc(-c2ccccc2)cs1)C1CCCN(S(=O)(=O)c2ccccc2)C1 (stereo not drawn) | 11.7 | · | · | -72.0 | -8.1 | -2.8 | · | · | ·
c1ccc2c(c1)OCC(CNc1ncnc3sccc13)O2 (stereo not drawn) | · | -12.7 | · | · | 75.7* | -0.4 | 74.5* | 20.5 | 22.4
O=C1CCN(CCc2ccccc2)CCN1[C@H](CSc1ccccc1)Cc1ccccc1 | -2.6 | -17.7 | -16.3 | -6.7 | 62.1* | -2.1 | 26.9 | 22.7 | -12.0
O=S(=O)(Nc1ccncc1Cl)c1ccc2ccccc2c1 | 2.9 | 1.7 | -9.6 | -1.4 | 1.4 | 0.4 | · | · | ·
CC(C)c1ccc(NC(=O)N2CCOCC2)cc1 | -51.3 | 2.3 | · | -35.1 | 60.0* | -0.6 | -10.5 | 3.9 | -54.9
C[C@@H]1CCCCO[C@@H](CN(C)CC2CCCCC2)[C@@H](C)CN([C@H](C)CO)C(=O)c2cc(NS(=O)(=O)c3ccc(Cl)cc3)ccc2O1 | · | · | 45.2 | · | · | -3.4 | · | · | ·
O=C(N/N=C/c1c[nH]c2ccccc12)c1[nH]c2ccc(Br)cc2c1-c1ccccc1 | · | 23.0 | 32.3 | · | 47.7 | -2.3 | · | · | ·
Cc1cc(Br)c(S(=O)(=O)NCc2ccncc2)cc1C | 48.6 | -60.0 | -27.7 | -19.1 | 54.0 | -0.4 | 52.0* | 21.8 | 25.9*
COc1cccc(CNCc2ccccc2Br)c1OC | -14.4 | -22.8 | 2.4 | 6.3 | 29.3 | -0.6 | · | · | ·
O=C(CCN1C(=O)C2CCCCC2C1=O)Nc1nc2c(F)cc(F)cc2s1 (stereo not drawn) | -46.0 | · | 18.7 | -75.3 | -38.4 | -0.4 | · | · | ·
Oc1ccc(CCC2CCCCN2Cc2nc(C3CC3)no2)cc1 (stereo not drawn) | -9.2 | -14.5 | -10.1 | 1.4 | 9.1 | 2.0 | · | · | ·
O=C(Nc1ccc(N2CCCC2)cc1)c1cc(Cl)ccc1Cl | 43.8 | -8.7 | 9.5 | -45.1 | -6.8 | 0.0 | · | · | ·
O=C(CN1C(=O)COc2ccc(S(=O)(=O)N3CCCCC3)cc21)NCc1ccc(Cl)cc1 | 31.9 | -8.2 | · | -2.4 | 59.4* | 0.2 | 7.9 | 25.1* | -28.6
Cc1ccc(F)cc1NC(=O)C1C2CCC(O2)C1C(=O)O (stereo not drawn) | -0.1 | 3.6 | · | 6.2 | 4.0 | -0.3 | · | · | ·
CCCCOC(=O)NC1CCc2cc(OC)c(OC)c(OC)c2-c2ccc(SC)c(=O)cc21 (stereo not drawn) | · | · | 38.6 | · | 63.7* | 0.1 | 53.5* | 63.8* | -0.2
SMILES | Jurkat NFkB inh | Hep lipid drop | H9c2 TAG inh | 697 NFkB inh | Gli-Sufu antag | hiPSC survival | Gli-Sufu confirm | SufuKO cytotox | Wnt3a cs
Cc1ccc(S(=O)(=O)N2CCN(c3ncnc4sccc34)CC2)cc1C | 25.0 | · | -21.4 | -8.6 | 52.4 | 0.3 | 47.2* | 26.2* | 36.1*
C[C@H](CO)N1C[C@H](C)[C@@H](CN(C)Cc2ccccc2)Oc2c(NC(=O)Cc3ccccc3)cccc2C1=O | 7.6 | · | 30.5 | -1.1 | 11.9 | -1.6 | · | · | ·
C#CC[N+](C)(C)CCCCCCCCCC | 29.8 | -3.3 | · | -7.5 | 55.7* | -2.1 | 58.4* | 36.5* | 47.5*
CCNC(=O)C1(C)CCCN1C(=O)c1cc(C)on1 (stereo not drawn) | · | · | 6.0 | · | · | -0.6 | · | · | ·
CCN(Cc1ccncc1)C(=O)c1cccc(S(=O)(=O)N2CCCCC2)c1 | 6.9 | · | 8.2 | 1.2 | 94.6* | -1.2 | 19.8 | 11.2 | -16.8
O=C(CSc1cccc2cccnc12)Nc1cccc(S(=O)(=O)N2CCOCC2)c1 | 4.4 | 3.5 | 1.7 | -14.1 | 9.6 | 0.3 | · | · | ·
CN(Cc1nc2ccccc2c(=O)[nH]1)C(=O)c1cccc(S(=O)(=O)N2CCCCCC2)c1 | -3.6 | · | 12.6 | -5.9 | 6.1 | -0.3 | · | · | ·
Cc1ccc(NC(=O)CSc2ccc3c(c2)OCCO3)c(O)c1 | 15.0 | -90.3 | -37.3 | 0.4 | 73.2* | -0.1 | 69.3* | 42.6* | 51.4*
CN1/C(=C\C(=O)COC(=O)Cn2nnc(-c3ccccc3)n2)C(C)(C)c2ccccc21 | 14.2 | · | -86.8 | -18.2 | 71.3* | -1.3 | 68.4* | 42.7* | 33.9*
CCCCNC(=O)Nc1ccccc1CC | -12.5 | 12.0 | · | -1.3 | 1.4 | -0.3 | · | · | ·
COc1ccc(C2C=C(C)Nc3nc4ccccc4n32)cc1 (stereo not drawn) | -28.0 | 4.3 | · | -11.9 | 98.1* | 0.9 | 9.1 | 24.2 | -26.1
CC(C)c1ccc(NC(=O)Cc2c(C(=O)O)n(C)c3ccccc23)cc1 | -0.7 | · | · | -6.3 | -5.5 | 0.1 | · | · | ·
CCN(CC)CCNc1ccc(C)c2sc3ccc(O)cc3c(=O)c12 | · | · | 59.3* | · | 66.8* | -4.2 | 68.8* | 12.1 | -44.8
CC[N+]1=C(C)C(C)(C)c2cc(C)ccc21 | 37.4 | -18.4 | -20.0 | -36.6 | 56.8* | -0.6 | 45.5* | 16.8 | -3.0
